These results are taken from PMC10732652 (Virulence, 2023).

The test system of data set [1] is ScpC protease. As to conditions: S. pyogenes; cited from earlier work.
A further data set has as its system PepOE513A. The data set can be described thus: Cleavage of cathelicidins by catalytic site-mutated PepOE513A. Particulars: 20 μM peptide, 500 nM PepOE513A, PBS, 37°C, 3 hours; SDS-PAGE. In kind it is in vitro ADME, Streptococcus suis. The method, boiled down:
(§1)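 Enzyme: His-tagged PepO (aa 29–663) or its Glu513→Ala variant, expressed from pET22b in E. coli BL21(DE3) with 0.5 mM IPTG at 16°C for 12 h. Purified by Ni-Sepharose and exchanged into PBS. Substrates were synthetic LL-37 or mCRAMP (>95% purity). Uncleaved peptide served as control. Products were analysed by SDS-PAGE or MALDI-TOF/TOF MS.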

Another data set concerns Mouse neutrophils. In words: Neutrophil chemotaxis assay. In kind it is cell-based. As to conditions: 1 μM in bottom chamber, 5 × 10^5 cells, 40 minutes, 37°C. The gist of the method: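 Bone-marrow neutrophils from C57BL/6 mice, purified on Histopaque-1119/1077 gradients, CellTracker Green-labelled, 1 × 10^7 cells/ml in RPMI-1640. 5 × 10^5 cells placed in Transwell inserts; 1 μM peptides, PepO digests or fragments in lower chamber; 5 μM fMLP as positive control. 40 min at 37°C, migrated cells counted by fluorescence microscopy. CI = cells migrating toward stimulus ÷ toward medium.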

A further data set relates to ApdS. As to conditions: cited from earlier work.
For a further data set, the system named is S. suis ΔpepO. In words: Live/Dead staining. It is filed as cell-based, Streptococcus suis. As to conditions: 1 × 10^5 CFU/ml, 2 μM, 1 hour, CLSM. The method, boiled down: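 S. suis serotype 2 strain 05ZYH33 ΔpepO mutant, grown in TSB at 37°C/5% CO2; fresh culture washed twice, diluted to 1 × 10^5 CFU/ml. Exposed 1 h to 2 μM cathelicidin peptides, their PepO digests (20 μM peptide + 500 nM His-tagged PepO, PBS, 37°C, 3 h) or truncated fragments. BacLight stained, washed after 15 min, confocal imaging: SYTO9 480/500 nm, PI 490/635 nm.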

For data set [2], the system named is Mouse peritoneal macrophages. The data set can be described thus: Lysosome formation analysis. In kind it is cell-based. As to conditions: 2 μM, 37°C, 4 hours, 5 × 10^4 cells, CLSM. The gist of the method: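 Macrophages from peritoneal fluid of C57BL/6 mice 3 days after i.p. thioglycollate; spun 600 × g 10 min, kept in RPMI-1640, non-adherent cells removed at 6 h. 5 × 10^4 cells exposed 4 h at 37°C to peptides, PepO digests or fragments. Fixed in 4% formaldehyde, permeabilised with 0.1% Triton X-100, blocked in 3% BSA. Rabbit anti-LAMP1 (37°C, 1 h), Alexa Fluor 594 secondary, DAPI; confocal imaging.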

For data set [3], the system named is PepO. In words: Cleavage of cathelicidins by recombinant PepO. In kind it is in vitro ADME, Streptococcus suis. Particulars: 20 μM peptide, 500 nM PepO, PBS, 37°C, 3 hours; SDS-PAGE. The gist of the method:
as §1

Data set [4] concerns S. suis WT, ΔpepO, and CΔpepO strains. In words: Bactericidal assay, sensitivity of S. suis strains toward cathelicidins. In kind it is cell-based, Streptococcus suis. As to conditions: 8 × 10^4 CFU/ml in PBS, peptide 0–4 μM, 37°C, 1 hour, CFU counting on TSA. The method, boiled down:
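S. suis serotype 2 strain 05ZYH33 (wild type), its ΔpepO mutant and the complemented strain were grown in TSB at 37°C with 5% CO2 to OD600 0.5. Cells were washed twice and resuspended in PBS. After 1 h at 37°C with LL-37 or mCRAMP, samples were serially diluted and plated on TSA to count surviving CFU.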

A further data set relates to aminopeptidase ApdS. Particulars: S. suis; cited from earlier work.
Data set [5] has as its system PepO. The data set can be described thus: 500 nM of PepO in PBS. Particulars: S. suis, 37°C, up to 3 hours.
For data set [6], the system named is ScpC protease. As to conditions: cited from earlier work.

Entries after “also recorded” stand apart in the source; their conditions may differ.

Consider GLLRKGGEKIGEKLKKIGQKIKNFFQKLVPQPEQ, for which the not cleaved result in the data set on ScpC protease [1] is “cannot cleave mCRAMP”.

For LL-37, the “Cleavage by PepOE513A” value in the data set on PepOE513A is reported as “could not cleave LL-37”. For the same substance, the “Chemotaxis of neutrophils (chemotaxis index, CI)” value in the data set with Mouse neutrophils is “effectively chemoattracted mouse neutrophils”. Also, in the data set with ApdS, the “Time to cleavage by ApdS” value was “in just a few seconds”. Moreover, the “Membrane damage, viable and dead bacteria (SYTO9/PI)” value in the data set with S. suis ΔpepO is reported as “the number of dead bacteria was clearly larger than that in the PBS-treated group”. In addition, in data set [2], the “Lysosome formation (LAMP1)” value was “facilitated lysosome formation in mouse macrophages”. In addition, the “Cleavage by PepO” value in the data set on PepO [3] is recorded as “the band intensity of LL-37 disappeared”. For the same substance, the “Resistance of complementary strain CΔpepO” value in [4] is listed as “partially restored”.

With LLGDFFRKSKEKIGKEFKRIVQRIKDFLRNLVPRTES, the fragment found was 3 AA at the N-terminal with aminopeptidase ApdS and “FR-7 (F6-K12); FRKSKEK, major; also recorded: IG-7 (I13-R19); IGKEFKR, major” in the data set with PepO [5].

With mCRAMP, the “Chemotaxis of neutrophils (chemotaxis index, CI)” value with Mouse neutrophils is on record as “chemoattracted mouse neutrophils just as well as LL-37”. Further, in the data set on S. suis ΔpepO, the “Membrane damage, viable and dead bacteria (SYTO9/PI)” value is “the number of dead bacteria was clearly larger than that in the PBS-treated group”. In addition, in data set [2], the “Lysosome formation (LAMP1)” value was “facilitated lysosome formation in mouse macrophages”. For the same substance, the “Cleavage by PepO” value with PepO [3] is listed as “also cleaved by PepO”. Moreover, in the data set with ScpC protease [6], the “Cleavage by ScpC protease” value was “cannot cleave mCRAMP”.
